Experimental data gathered from unrelated publications.
Protocols differ between the studies behind these lines.
Effect on: metabolic stability

Structure (SMILES)	test system	setting	endpoint	value
N#Cc1ccc(C[C@H](Nc2nnc(-c3cccc(F)c3)s2)C(=O)N2CCc3ccccc32)cc1	rat, liver microsomes	10 µM, pH 7.4	microsomal CLint	14.7 µL/min/mg
C[C@]1(O)CCCN(c2nc(Nc3ccc(S(=O)(=O)N[C@H]4CC[C@H](CN5CCN(c6ccc(C7CCC(=O)NC7=O)cc6F)CC5)CC4)cc3F)ncc2C(F)(F)F)C1 (stereo partly shown)	rat, liver microsomes	1 µM	scaled CLint	< 21 mL/min/kg
Cc1ccc(N(c2ccc(NC(=O)CN(C)c3ccccc3N3CCCC3=O)cc2)C(C)C)cc1	rat, hepatocytes	–	hepatocyte CLint	> 92 µL/min/10⁶ cells
COc1cc(NC(=O)Cn2cc(Cl)c3ccc(-c4cnn(C)c4)cc32)cc(OC)c1OC	rat, hepatocytes	–	hepatocyte CLint	< 1 µL/min/10⁶ cells
COc1cnc(Nc2cnnc3ccc(-c4ccc(N5CCN(C)CC5)cc4)cc23)nc1	rat, hepatocytes	–	hepatocyte CLint	> 300 µL/min/10⁶ cells
Cc1cc(S(=O)(=O)N[C@H]2CC[C@H](N3CCN(CC4CCN(c5cccc6c5n(C)c(=O)n6C5CCC(=O)NC5=O)CC4)CC3)CC2)ccc1Nc1ncc(C(F)(F)F)c(N2CCC[C@](C)(O)C2)n1 (stereo partly shown)	rat, liver microsomes	1 µM	scaled CLint	< 21 mL/min/kg
NCCOCC(=O)N1CCC[C@H](C(=O)NCc2nc(-c3ccc(C(F)(F)F)cc3)cs2)C1	male Sprague-Dawley rat, liver microsomes	0.5 µM	scaled CLint	< 5.6 mL/min/kg
Cc1cc(S(=O)(=O)N[C@H]2CC[C@H](CN3CCN(c4ccc(C5CCC(=O)NC5=O)c(Cl)c4)CC3)CC2)ccc1Nc1ncc(C(F)(F)F)c(N2CCC[C@](C)(O)C2)n1 (stereo partly shown)	rat, liver microsomes	1 µM	scaled CLint	< 21 mL/min/kg
Cc1[nH]c(C)c(S(=O)(=O)Nc2ccc(C(F)(F)F)c(Cl)c2)c1C(=O)N1CCC(F)(F)C1	rat, liver microsomes	–	microsomal CLint	87 µL/min/mg
N#Cc1ccc(-c2csc(CNC(=O)[C@H]3CCCN(C(=O)COC4CC4)C3)n2)cc1	male Sprague-Dawley rat, liver microsomes	0.5 µM	microsomal CLint	100 µL/min/mg
N#Cc1ccc(C[C@@H](Nc2c(Nc3ccc(F)cc3)c(=O)c2=O)C(=O)N2CCc3ccccc32)cc1	rat, liver microsomes	10 µM, pH 7.4	microsomal CLint	46.2 µL/min/mg
COCC(=O)N1CCC[C@H](C(=O)NCc2nc(-c3ccc(-c4ccccn4)cc3)cs2)C1	male Sprague-Dawley rat, liver microsomes	0.5 µM	microsomal CLint	104 µL/min/mg
Cc1ccc(Oc2ccc(NC(=O)CNc3ccccc3N3CCCC3=O)cc2)cc1	rat, hepatocytes	–	hepatocyte CLint	58 µL/min/10⁶ cells
Cc1cc(S(=O)(=O)NC2CC(N3CCN(CC4CCN(c5cccc6c5n(C)c(=O)n6C5CCC(=O)NC5=O)CC4)C4(CC4)C3)C2)ccc1Nc1ncc(C(F)(F)F)c(N2CCC[C@](C)(O)C2)n1 (stereo partly shown)	rat, liver microsomes	1 µM	scaled CLint	< 21 mL/min/kg
Cc1ccc(Oc2ccc(NC(=O)CN(C)c3ccccc3N3CCCC3=O)cc2)cc1	rat, hepatocytes	–	hepatocyte CLint	> 92 µL/min/10⁶ cells
Cc1cc(S(=O)(=O)NC2CC(N3CCN(CC4CCN(c5cccc6c5n(C)c(=O)n6C5CCC(=O)NC5=O)CC4)CC3)C2)ccc1Nc1ncc(C(F)(F)F)c(N2CCC[C@](C)(O)C2)n1 (stereo partly shown)	rat, liver microsomes	1 µM	scaled CLint	< 21 mL/min/kg

Structure (SMILES)	test system	setting	endpoint	value
Cc1ccc(N(C)c2ccc(NC(=O)CN(C)c3cc(F)ccc3N3CCCC3=O)cc2)cc1	rat, hepatocytes	–	hepatocyte CLint	91 µL/min/10⁶ cells
CONC(=O)N1CCC[C@H](C(=O)NCc2nc(-c3ccccc3)cs2)C1	male Sprague-Dawley rat, liver microsomes	0.5 µM	microsomal CLint	18 µL/min/mg
CNS(=O)(=O)c1ccc(Nc2ncc(C(F)(F)F)c([C@H]3CC[C@](C)(O)CC3)n2)c(C)c1	rat, liver microsomes	1 µM	scaled CLint	30 mL/min/kg
Cc1ccc(N(c2ccc(NC(=O)CN(C)c3ccccc3N3CCCC3=O)cn2)C(C)C)cc1	rat, hepatocytes	–	hepatocyte CLint	86 µL/min/10⁶ cells
Cc1cc(S(=O)(=O)NC2CCC(CC3CCN(c4ccc(C5CCC(=O)NC5=O)cc4)CC3)CC2)ccc1Nc1ncc(C(F)(F)F)c(N2CCC[C@](C)(O)C2)n1 (stereo partly shown)	rat, liver microsomes	1 µM	scaled CLint	< 21 mL/min/kg
Cc1ccc(C(C)(C)c2ccc(NC(=O)CN(C)c3ccccc3N3CCCC3=O)cc2)cc1	rat, hepatocytes	–	hepatocyte CLint	63 µL/min/10⁶ cells
Cc1cc(S(=O)(=O)N[C@]2(C)C[C@@H](N3CCN(CC4CCN(c5ccc6c(c5F)n(C)c(=O)n6C5CCC(=O)NC5=O)CC4)CC3)C2)ccc1Nc1ncc(C(F)(F)F)c(N2CCC[C@](C)(O)C2)n1 (stereo partly shown)	rat, liver microsomes	1 µM	scaled CLint	< 21 mL/min/kg
N#Cc1ccc(-c2csc(CNC(=O)[C@H]3CCCN(C(=O)N4CCCC4)C3)n2)cc1	male Sprague-Dawley rat, liver microsomes	0.5 µM	microsomal CLint	223 µL/min/mg
Cc1ccc(-c2nnc(N[C@@H](Cc3ccc(C#N)cc3)C(=O)N3CCc4ccccc43)o2)cc1	rat, liver microsomes	10 µM, pH 7.4	microsomal CLint	49.5 µL/min/mg
N#Cc1ccc(-c2csc(CNC(=O)[C@H]3CCCN(C(=O)COCCF)C3)n2)cc1	male Sprague-Dawley rat, liver microsomes	0.5 µM	microsomal CLint	40 µL/min/mg
Cc1ccc(Nc2cnnc3ccc(-c4ccc(N5CCCN(C)CC5)cc4)cc23)cn1	rat, hepatocytes	–	hepatocyte CLint	10 µL/min/10⁶ cells
CCONC(=O)N1CCC[C@H](C(=O)NCc2nc(-c3ccc(C#N)cc3)cs2)C1	male Sprague-Dawley rat, liver microsomes	0.5 µM	microsomal CLint	33 µL/min/mg
Cc1ccc(Oc2ccc(NC(=O)COc3ccccc3N3CCCC3=O)cc2)cc1	rat, hepatocytes	–	hepatocyte CLint	68 µL/min/10⁶ cells
CCOCC(=O)N1CCC[C@H](C(=O)NCc2nc(-c3ccc(C#N)nc3)cs2)C1	male Sprague-Dawley rat, hepatocytes	0.5 µM	scaled CLint	17 mL/min/kg
CC(C)N(c1ccc(Cl)c(F)c1)c1ccc(NC(=O)CN(C)c2ccccc2N2CCCC2=O)cn1	rat, hepatocytes	–	hepatocyte CLint	62 µL/min/10⁶ cells
